EPA's CvTdb concentration-time database

Tests used:
Mouse [1] = assay: concentration in plasma after dosing; conditions: 0.25 h; dosed: 2-Hydroxy-4-methoxybenzophenone; 500 mg/kg; oral; Male; B6C3F1
Mouse [2] = assay: concentration in plasma after dosing; conditions: 10 min; dosed: 2-Hydroxy-4-methoxybenzophenone; 500 mg/kg; oral; Female; B6C3F1
Rat [3] = assay: concentration in plasma after dosing; conditions: 20 min; dosed: Methyleugenol; 37 mg/kg; oral; Male; F344/N
Rat [4] = assay: concentration in plasma after dosing; conditions: dosed: Methyleugenol, 37 mg/kg, oral, Male, F344/N
Mouse [5] = assay: concentration in plasma after dosing; conditions: dosed: 2,4-Dichlorophenoxyacetic acid, 1.0 mg/kg, oral, Male, B6C3F1
Hamster = assay: concentration in plasma after dosing; conditions: dosed: 2,4-Dichlorophenoxyacetic acid, Male, Syrian Golden
Summary of the method: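 Data points giving concentration or amount against time came from published in vivo toxicokinetic studies and from two structured collections. PubMed searching, classifier screening and manual review located the studies. Most points were digitised from plot screenshots using WebPlotDigitizer, the rest were copied from tables, and all keep their reported units.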

Mouse [6] = assay: concentration in plasma after dosing; conditions: 2.5 min; dosed: 2,4-Dichlorophenoxyacetic acid; 1.0 mg/kg; oral; Male; B6C3F1
Rat [7] = assay: concentration in brain after dosing; conditions: 2.5 h; dosed: 76231-76-0; 3.0 mg/kg; iv; Female; F344
Rat [8] = assay: concentration in brain after dosing; conditions: 6 h; dosed: alpha-Thujone; 25 mg/kg; oral; Male; Harlan Sprague Dawley
Rat [9] = assay: concentration in brain after dosing; conditions: 2 min; dosed: alpha-Thujone; 50 mg/kg; oral; Female; Harlan Sprague Dawley
Rat [10] = assay: concentration in brain after dosing; conditions: 3 h; dosed: alpha-Thujone; 50 mg/kg; oral; Male; Harlan Sprague Dawley
Rat [11] = assay: concentration in plasma after dosing; conditions: 10 min; dosed: alpha-Thujone; 50 mg/kg; oral; Female; Harlan Sprague Dawley
Rat [12] = assay: concentration in brain after dosing; conditions: 12 h; dosed: Perfluorohexane-1-sulphonic acid – potassium salt; 16 mg/kg; oral; Female; Harlan Sprague Dawley
Rat [13] = assay: concentration in liver after dosing; conditions: 12 h; dosed: Perfluorohexane-1-sulphonic acid – potassium salt; 16 mg/kg; oral; Female; Harlan Sprague Dawley
Rat [14] = assay: concentration in liver after dosing; conditions: 48 h; dosed: Perfluorohexane-1-sulphonic acid – potassium salt; 16 mg/kg; oral; Female; Harlan Sprague Dawley
Rat [15] = assay: concentration in plasma after dosing; conditions: dosed: Perfluorohexane-1-sulphonic acid – potassium salt, 4 mg/kg, oral, Male, F344
Rat [16] = assay: concentration in plasma after dosing; conditions: 2 h; dosed: Pyridine; 10 mg/kg; iv; Male; F344
Rat [17] = assay: concentration in plasma after dosing; conditions: dosed: Pyridine, 5 mg/kg, iv, Male, F344
Rat [18] = assay: concentration in plasma after dosing; conditions: dosed: Pyridine, 25 mg/kg, oral, Male, F344

O=C(c1ccccc1)c1ccc(O)cc1O [2,4-Dihydroxybenzophenone]
Conditions | concentration in plasma [ng/mL]
Mouse [1] | 1980
Mouse [2] | 4250

C=CCc1ccc(OC)c(OC)c1 [Methyleugenol]
Conditions | concentration in plasma [ng/mL]
Rat [3] | 246

Rat [4]
Conditions | concentration in plasma [ng/mL]
2 h | 32
10 min | 268

O=C(O)COc1ccc(Cl)cc1Cl [2,4-Dichlorophenoxyacetic acid]
Mouse [5]
Conditions | concentration in plasma [ng/mL]
0.25 h | 1400
0.5 h | 1920
2 h | 531
2.5 min | 1660
3 h | 476
4 h | 200
5 min | 3440
10 h | 734
10 min | 2340

concentration in plasma [ng/mL], Hamster
Conditions | 2.0 mg/kg | 8.0 mg/kg | 40 mg/kg
0.25 h, iv | – | 21300 | –
0.25 h, oral | 7560 | 16500 | 68500
0.5 h, oral | – | 3990 | 84200
1 h, iv | – | 1050 | –
1 h, oral | – | 5860 | 19100
1.5 h, iv | – | 915 | –
1.5 h, oral | – | 1080 | 29600
2 h, iv | – | 186 | –
2 h, oral | – | 1120 | 25400
2.5 h, oral | 1930 | – | –
2.5 min, iv | – | 127000 | –
2.5 min, oral | 217 | – | –
4 h, oral | – | 820 | 2830
5 min, iv | – | 77100 | –
5 min, oral | 453 | 19500 | 81600
6 h, oral | – | 1350 | 2700
10 min, iv | – | 42400 | –
10 min, oral | 2080 | – | –
20 min, iv | – | 20700 | –
40 min, iv | – | 3980 | –

Conditions | concentration in plasma [ng/mL]
Mouse [6] | 1730

CC(C)[C@]12CC(=O)[C@H](C)[C@H]1C2 [alpha-Thujone]
Conditions | concentration in brain [ng/g] | concentration in plasma [ng/mL]
Rat [7] | 15.2 | –
Rat [8] | 435 | –
Rat [9] | 87.7 | –
Rat [10] | 652 | –
Rat [11] | – | 835

O=S(=O)([O-])C(F)(F)C(F)(F)C(F)(F)C(F)(F)C(F)(F)C(F)(F)F.[K+] [Perfluorohexane-1-sulphonic acid – potassium salt]
Conditions | concentration in brain [ng/g] | concentration in liver [ng/g]
Rat [12] | 1190 | –
Rat [13] | – | 29700
Rat [14] | – | 13300

Rat [15]
Conditions | concentration in plasma [ng/mL]
3 h | 29800
192 h | 18200
1200 h | 6240

c1ccncc1 [Pyridine]
Conditions | concentration in plasma [ng/mL]
Rat [16] | 1320

concentration in plasma [ng/mL]
Conditions | 2 h | 4 h | 5 min | 14 h
Rat [17] | 2780 | – | – | 89
Rat [18] | – | 15500 | 4220 | –
